For assay [1], the system named is CT26, HCT116 and SW620 cells. Nature of the assay: Western blotting of HIF-1α, PD-L1, HMGA1, p-Erk and p-Akt expression. In kind it is cell-based. The procedure, abridged: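 Cells were exposed to a range of test compound concentrations and then lysed in RIPA buffer containing 1% protease and 2% phosphatase inhibitors. Total lysate (20 μg protein per lane) was run on SDS-PAGE and transferred to PVDF. Membranes were blocked in 5% milk/TBST, incubated with primary antibodies overnight at 4 °C, then with an HRP-labelled secondary antibody for 2 h at room temperature.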

The subject of another assay is HCT116 and CT26 cells. The experiment in a line: Immunogenic cell death: immunofluorescence of CRT and HMGB1. Format: cell-based. The settings on record: 100 nmol/L.

As for deoxybouvardin [RA-V], in assay [1] (CT26, HCT116 and SW620 cells), the HMGA1 expression result was “inhibited significantly”; the “p-Akt and p-Erk expression” value is recorded as “decreased”. Further, in assay [1] (CT26 cells, different concentrations), the PD-L1 expression entry is “down-regulated PD-L1 expression remarkably”. The “ICD effect: pre-apoptotic CRT exposure to membrane surface” value in the assay with HCT116 and CT26 cells was “failed to elicit significant pre-apoptotic CRT exposure”.

The values are drawn from article PMC9279713 (Acta Pharmaceutica Sinica. B, 2021).
